Source: PubChem BioAssay (several laboratories)
RanGTP-Imp inh – disruptors of Ran-importin-beta complex formation – biochemical, FRET, CFP-Ran, YFP-importin-beta, homogeneous, primary screen; inhibition, % (no concentration beside the values); actives 1.1% (n = 300,000); AID 2216; cell-free CFP-Ran/YFP-importin-beta FRET ratio;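 active means more than half of the replicate wells show a fall in the fluorescence ratio signal beyond about 16%, limit read from the data, passing the limit was not always enough; inconclusive means exactly half of the replicate wells pass the set limit; inactive means fewer than half of replicates pass the limit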
Runt-CBFb FRET – inhibitors of human RUNX1 Runt domain binding to CBFb; Q01196+Q13951; Cerulean-Runt/Venus-CBFb FRET ratio 530/480, 1 h; inhibition, % at 20 µM; actives 0.46% (n = 220,000);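 active means inhibition over about 50% at 20 µM in the single-dose screen, limit read from the data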
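Assay system: Cerulean-tagged RUNX1 Runt domain (FRET donor) fusion protein / Amount: 100 nM each of Venus-CBFb and Cerulean-Runt domain / Medium: Tris buffer pH 7.5 with salts and BSA / Also added: Venus-CBFb 100 nM / Schedule: 1 h complex formation plus 1 h compound treatment, room temperature / Signal: FRET fluorescence / Read-out: loss of energy transfer signal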
Runt-SMMHC FRET – blocks binding of human RUNX1 Runt domain to CBFb-SMMHC | AID 1434 | actives 0.74% (n = 220,000) | Cerulean-Runt/Venus-CBFb-SMMHC FRET ratio 530/480, 1 h | Q01196+Q13951 | inhibition, % at 20 µM;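 active means mean inhibition across duplicate retests at 20 µM reaching about 50%, limit read from the data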;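 further: inhibitors lower the FRET ratio by blocking Runt binding to CBFb-SMMHC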
Hck Nef HTS – inhibitors of human Hck kinase activated by Nef; inhibition, % at 20 µM; P08631; Recombinant Hck-YEEI plus Nef, Z-Lyte FRET kinase assay; actives 0.68% (n = 220,000); AID 463187;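 active means Hck-Nef kinase inhibition above about 50%, limit read from the data; inactive means inhibition below that limit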
Target sequence (P08631 whole entry, looked up): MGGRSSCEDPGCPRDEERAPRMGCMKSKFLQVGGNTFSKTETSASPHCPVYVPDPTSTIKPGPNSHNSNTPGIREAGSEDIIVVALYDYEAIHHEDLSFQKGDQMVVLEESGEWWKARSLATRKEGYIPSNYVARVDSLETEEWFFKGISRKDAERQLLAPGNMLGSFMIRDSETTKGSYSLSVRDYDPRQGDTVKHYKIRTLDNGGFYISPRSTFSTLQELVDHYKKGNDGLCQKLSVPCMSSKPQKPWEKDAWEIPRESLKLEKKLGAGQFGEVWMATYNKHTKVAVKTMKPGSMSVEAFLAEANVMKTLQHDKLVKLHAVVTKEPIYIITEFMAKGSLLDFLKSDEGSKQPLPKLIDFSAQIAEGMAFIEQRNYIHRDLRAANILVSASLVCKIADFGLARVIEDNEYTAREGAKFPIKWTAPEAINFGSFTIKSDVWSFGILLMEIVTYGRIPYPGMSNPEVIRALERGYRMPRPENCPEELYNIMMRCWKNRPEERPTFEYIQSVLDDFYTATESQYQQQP
Hck Nef conf – Hck-Nef kinase inhibition, confirmation | Recombinant Hck-YEEI:Nef, Z-Lyte FRET kinase assay | calls only at 10 µM | AID 463188 | actives 28% (n = 1,300) | shares compounds with Hck Nef HTS;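 active means average inhibition of at least 50%, with Z-scores no higher than 3 in both the phospho-tyrosine peptide and fluorescence counterscreens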
Numbers stand for hits; – = inactive; ? = inconclusive; · = not tested or not shown; + = active, no number. Only some compounds are listed: those with a hit (about 1.9% of all), similar ones and a draw of the others.

SMILES	RanGTP-Imp inh	Runt-CBFb FRET	Runt-SMMHC FRET	Hck Nef HTS	Hck Nef conf
C/C(=N\Nc1ccc(S(N)(=O)=O)cc1[N+](=O)[O-])c1ccc2c(c1)OCO2	–	–	–	64.6	+
Cc1cc(=O)oc2c(C)c(OC(=O)c3ccco3)ccc12	–	·	·	·	·
OC(CN1CCCCC1)Cn1c2ccccc2c2ccccc21 (stereo unspecified)	–	·	·	·	·
NC(=O)CC(NC(=O)Cc1cccc2ccccc12)c1ccc(NCCOc2ccccc2)c([N+](=O)[O-])c1 (stereo unspecified)	–	–	–	53.1	–
COc1cccc(NC(=O)Cn2c(=O)n(-c3cc(OC)c(OC)c(OC)c3)c(=O)c3ccccc32)c1	–	–	–	124.5	–
COc1ccccc1/C=C/C=N/NC(=O)c1cc(-c2ccco2)[nH]n1	–	–	–	59	–
Cn1c(N/N=C2\CCCc3ccccc32)nc2c1c(=O)n(Cc1ccc(F)cc1)c(=O)n2C	–	–	–	56	–
CCCn1c(NC(=O)c2ccc(Cl)c(S(=O)(=O)N3CCCC3)c2)nc2ccccc21	–	–	–	72.6	+
COc1ccc(CNC(=O)CCNS(=O)(=O)c2cccc3nsnc23)cc1	–	–	–	154	–
Cc1cccn2c(=O)c3cc(C(=O)NCC4CCCO4)c(=N)n(CCN4CCOCC4)c3nc12 (stereo unspecified)	106	125	79	–	·
CC1Cc2cc(/C(O)=C3/C(=O)C(=O)N(CCCN4CCOCC4)C3c3ccc(C(C)C)cc3)ccc2O1 (stereo unspecified)	–	·	·	·	·
O=C(Nc1cccc(F)c1)C1CCCN(S(=O)(=O)c2ccc(-n3cnnn3)cc2)C1 (stereo unspecified)	–	·	·	·	·
O=C(/C=C/N1CCOCC1)c1ccc(-c2ccccc2)cc1	–	–	–	66.2	–
Cc1ccc(-n2c(O)c(C=Nc3ccccc3-c3n[nH]c(=S)[nH]c3=O)c3ccccc3c2=O)cc1C	–	–	–	84	+
CCCCOc1ccc(-c2nnn(C(C)(C)C(=O)OC)n2)cc1	–	–	–	–	·
COc1ccc(C2=CC3=C(Br)C(=O)C(C)(OC(=O)c4ccco4)C(=O)C3=CO2)cc1 (stereo unspecified)	–	–	–	92	+
O=C1NN(c2ccccc2)C(=O)/C1=C/c1ccc(-c2ccc(C(=O)O)cc2)o1	–	·	·	·	·
Cc1cc(=O)[nH]c(/N=C(\N)Nc2ccc(Oc3ccccc3)cc2)n1	–	–	–	52	–
Cc1cc(C)c2c(N)c3cccc(C)c3nc2n1	126	–	79	–	·
CCCCc1cc(=O)oc2cc(OCC(=O)N3CCOCC3)ccc12	–	·	·	·	·
COc1ccc(Nc2n[nH]c(N)c2C(N)=O)cc1	–	–	–	65	–
C/C(=N/NC(=O)c1cc(C)[nH]n1)c1ccco1	–	–	–	–	·
C[C@H](NC(=O)c1[nH]cnc1C(=O)Nc1ccc(CNC(=O)OC(C)(C)C)cc1)C(=O)OC(C)(C)C	–	–	–	57	–
O=c1[nH][nH]cc1C=Nc1ccc(Oc2ccccc2)cc1	–	–	–	163.8	+
Cc1ccc(Cn2nnc(C(=O)Nc3cc(C)ccc3C)c2N)cc1	–	–	–	–	·
SMILES	RanGTP-Imp inh	Runt-CBFb FRET	Runt-SMMHC FRET	Hck Nef HTS	Hck Nef conf
COC(=O)C(C)Oc1cc(C)ccc1COc1ccc(-n2nc(C)n(C(F)F)c2=O)cc1 (stereo unspecified)	–	·	·	·	·
O=C1CSC(=S)N1/N=C/c1ccc(O)c(O)c1O	–	–	–	79	+
O=C(CSc1nc2ccccc2n1CCc1ccccc1)c1ccc(O)c(O)c1	·	–	–	189	+
O=C(Nc1ccc(S(=O)(=O)Nc2nccs2)cc1)c1cccc(N2C(=O)c3ccccc3C2=O)c1	–	–	–	–	·
C=CCn1c(=O)c2ccccc2n2c(SCC(=O)/C(C#N)=C(\C)N)nnc12	–	–	–	–	·
COCCCn1c(=N)c(C(=O)NCC2CCCO2)cc2c(=O)n3cccc(C)c3nc21 (stereo unspecified)	177	–	60	196	·
CCOc1cccc(-c2c(C(=O)N/N=C/c3cccs3)nnn2-c2nonc2N)c1	–	·	·	·	·
CCOc1cc(/C=C2\N=C(SC)SC2=O)cc([N+](=O)[O-])c1OC(C)=O	–	–	–	–	·
CCOc1ccc(CN2CCN(Cc3cccn3-c3cccnc3)CC2CCO)cc1 (stereo unspecified)	–	–	–	–	·
COc1ccc(NC(=S)NCc2ccco2)c(OC)c1	–	–	–	–	·
O=c1[nH]c(CSc2ncnc3sc(-c4ccccc4)cc23)nc2ccccc12	–	–	–	54	–
CC1=NNC(=O)/C1=C\c1cn(-c2ccccc2)nc1-c1ccccc1	·	–	–	181	+
Cc1cc(C)n(C(C)n2nc(C)cc2C)n1	–	–	–	–	·
O=C(CSc1nnc(SCc2ccccc2)s1)N/N=C/c1c[nH]c2ccccc12	–	·	–	95	+
CCOC(=O)C1(CC2CCCCO2)CCN(S(=O)(=O)c2c(C)nn(C)c2C)CC1 (stereo unspecified)	–	–	–	–	·
CCOc1ccc(C2C(C#N)=C(N)SC(N)=C2C#N)cc1OC	26	–	–	–	·
CCN1CCN(CCCNC(=O)C2CCCN(c3nc4c(C)cc(C)cc4s3)C2)CC1 (stereo unspecified)	–	·	·	·	·
CCOc1cc(/C=C2\SC(=S)N(C(C(=O)O)c3ccccc3)C2=O)ccc1O (stereo unspecified)	–	–	–	62.7	–
COc1ccc(CCN2C(=NC(=O)C(C)C)SC3CS(=O)(=O)CC32)cc1OC (stereo unspecified)	–	–	–	–	·
O=c1c2ccccc2sn1-c1cc(S(=O)(=O)N2CCOCC2)ccc1N1CCCC1	–	–	–	–	·
COCCCNC(=S)NCCNc1nc2cc(C)cc(C)c2cc1C#N	–	–	–	–	·
NC(=O)CC(NC(=O)Cc1ccc(Br)cc1)c1ccc(NCCc2ccc(F)cc2)c([N+](=O)[O-])c1 (stereo unspecified)	–	–	–	50.5	–
Nc1nonc1-c1nc2ccccc2n1CC(=O)N/N=C/c1ccc(-c2cccc(C(=O)O)c2)o1	–	–	–	91.2	+
COc1cc2oc(-c3ccc(O)cc3)cc(=O)c2c(O)c1OC	?	–	–	89	+
CC(C)Cn1c(=O)c2ccccc2n2c(CCC(=O)NCC3CCCO3)nnc12 (stereo unspecified)	–	·	·	·	·
SMILES	RanGTP-Imp inh	Runt-CBFb FRET	Runt-SMMHC FRET	Hck Nef HTS	Hck Nef conf
Cc1cc(NCC2CCCO2)n2c(nc3ccccc32)c1C#N (stereo unspecified)	–	–	–	95	·
COC(=O)c1c(-c2cccnc2)csc1NC(=O)c1ccc2c(c1)OCO2	–	·	·	·	·
Cc1ccc(C)c(NC(=O)Cn2nc(-c3ccccc3)nc2-c2ccccc2)c1	–	–	–	58.6	–
COc1c(O)cc2oc(-c3ccc(O)cc3)cc(=O)c2c1O	–	–	–	91	+
Cc1cc(=O)oc2cc(OCC(=O)OCC(=O)Nc3c(C)n(C)n(-c4ccccc4)c3=O)ccc12	–	–	–	–	·
COc1ccc(-c2csc(NC(=S)NC(=O)/C=C/c3ccco3)n2)cc1Br	–	–	–	78.4	–
CCn1nc(NC(=O)c2ccncc2)c2cc3ccccc3nc21	–	–	–	–	·
Cc1cc(C)c2c(=O)[nH]c(SCc3ccc([N+](=O)[O-])cc3)nc2n1	–	–	–	–	·
